Bioassay records (PubChem BioAssay)
This is a sample that favours compounds with a hit; in the whole collection about 3.5% have one here.
MrgX1 agonist: human MrgX1 receptor agonism, primary screen; Q96LB2; MrgX1-HEK293 cells, Fluo-4 calcium fluorescence, agonist mode; stronger effect = higher value; B-score at 10 µM; 310,000 compounds, 0.44% hits; AID 588627;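 active means calcium response B-score plate-corrected fluorescence ratio at least 3 library SD, with starting fluorescence B-score inside 5 SD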
Target sequence (Q96LB2 whole entry, looked up): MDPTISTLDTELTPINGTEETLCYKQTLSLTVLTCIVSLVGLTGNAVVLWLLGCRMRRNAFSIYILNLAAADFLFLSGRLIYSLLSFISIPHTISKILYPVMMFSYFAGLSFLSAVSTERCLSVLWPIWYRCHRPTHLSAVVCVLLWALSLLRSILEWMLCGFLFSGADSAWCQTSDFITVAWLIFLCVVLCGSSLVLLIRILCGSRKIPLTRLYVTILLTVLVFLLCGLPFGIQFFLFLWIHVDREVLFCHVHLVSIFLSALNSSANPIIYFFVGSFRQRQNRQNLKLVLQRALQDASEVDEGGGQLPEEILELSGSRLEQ
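Material: MrgX1-expressing HEK293 cells; input: 15,000 cells per well; doses: test compound given as first of three sequential additions; schedule: overnight plating before 1 h dye loading; technique: Fluo-4 NW calcium-flux fluorescence, kinetic read; evaluation: baseline-normalised fluorescence change ratio, B-scored; control set: plate-wise positive and negative controls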
MrgX1 antagonist: blocks BAM8-22 activation of human MrgX1 receptor | Q96LB2 | MRGX1-HEK293 calcium flux, Fluo-4, BAM8-22 antagonism; stronger effect = lower value | B-score at 10 µM | 310,000 compounds, 1.3% hits | AID 588676;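 active means calcium-response B-score plate-corrected more than 3 library SD below zero, starting fluorescence within 5 deviations, no agonist response on first addition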;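 further: peak minus trough fluorescence over baseline after final BAM8-22 challenge near maximal dose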
RGS4 pot: RGS4 potentiation or activation | HEK293 M3R/inducible RGS4, carbachol calcium flux Fluo4; stronger effect = lower value | B-score at 10 µM | 310,000 compounds, 0.92% hits | AID 463111;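 active means B-score of the integrated calcium signal more than 4 SD below the library mean, with starting fluorescence not abnormally high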;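 further: negative B-score means reduced calcium response which marks RGS4 activation or potentiation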
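Material: M3R-expressing HEK293 line, RGS4 induced by doxycycline | Schedule: Overnight RGS4 induction, 30 min dye load 37 °C, 20 min compound RT | Measured by: Fluo4 fluorescence kinetic imaging of calcium | Read-out: Integrated calcium ratio converted to B score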
RGS4 block: human RGS4 inhibition; P49798; AID 463165; B-score at 10 µM; HEK293 M3R/RGS4 inducible, Fluo-4 calcium flux; stronger effect = higher value; triggered by carbachol at its EC20; 310,000 compounds, 0.45% hits;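 active means B-score, a plate-corrected calcium signal, over three deviations above library mean, with baseline fluorescence within five deviations of library mean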;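 further: RGS4 expression induced by doxycycline in cells with stable M3 receptor; B-score is computed from the integrated fluorescence ratio over baseline after carbachol; higher B-score means a larger calcium signal and so more RGS4 inhibition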
Target sequence (P49798 whole entry, looked up): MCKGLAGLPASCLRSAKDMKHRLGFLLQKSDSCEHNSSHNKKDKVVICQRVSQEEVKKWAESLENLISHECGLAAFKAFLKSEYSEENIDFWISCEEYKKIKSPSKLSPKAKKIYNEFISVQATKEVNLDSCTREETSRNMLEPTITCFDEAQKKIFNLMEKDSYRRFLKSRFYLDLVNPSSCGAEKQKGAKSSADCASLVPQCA
MrgX1 allo act: allosterically activates human MrgX1 receptor signaling | 310,000 compounds, 0.63% hits | B-score at 10 µM | MrgX1-HEK293, Fluo-4 calcium flux, FDSS; stronger effect = higher value | Q96LB2;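 active means plate-corrected calcium response at least 3 library SD above typical, normal starting fluorescence, not activating the receptor alone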;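 further: compound read alongside a low EC10 to EC30 dose of BAM8-22 agonist; peak minus trough fluorescence over baseline measured at the second addition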
RGS4 inh valid: RGS4 inhibitor validation. calcium response, % at 10 µM. 1,700 compounds, 65% hits. shares compounds with RGS4 block. HEK293 M3R/RGS4, carbachol calcium Fluo-4 fluorescence; carbachol added at its EC20; 0 = buffer wells, 100 = carbachol control;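 active means duplicate-averaged calcium response above the buffer-only control mean plus 5 SD of those controls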;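 further: integrated fluorescence ratio F max minus min over baseline F0; higher response in RGS4-induced cells means RGS4 inhibition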
M3R Ca ctr: checks RGS4 inhibitor effects in non-induced HEK293 M3R cells; shares compounds with RGS4 block; carbachol calcium Fluo-4; submaximal (EC20) carbachol stimulus; buffer wells 0%, carbachol control wells 100%; activity (percent), % at 10 µM; 1,900 compounds, 20% hits; AID 493000; call rule not given here;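 further: RGS4 induction absent so cells express M3R without RGS4; higher means more calcium signal and flags a non-specific hit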
RGS4 inh ctr2: second RGS4 inhibitor counter-screen in uninduced cells lacking carbachol; shares compounds with RGS4 block; HEK293 M3R/RGS4 non-induced, Fluo-4 calcium, no carbachol; normalised: buffer wells 0%, carbachol wells 100%; calcium response (agonist-mode artifact), % at 10 µM; 1,900 compounds, 22% hits;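 active means duplicate-averaged calcium rise in uninduced cells above buffer wells' mean plus 5 SD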
* marks the source's active call; other numbers are inactive results; i = inactive; . = not tested or not shown.

SMILES	MrgX1 agonist	MrgX1 antagonist	RGS4 pot	RGS4 block	MrgX1 allo act	RGS4 inh valid	M3R Ca ctr	RGS4 inh ctr2
CC1CCN(c2c(NCC3CCC(C(=O)NCCc4ccccc4)CC3)c(=O)c2=O)CC1 (configuration not stated)	i	i	i	i	i	.	i	i
CCOc1cc2[nH]c(=S)n(C(C)C)c(=O)c2cc1OCC	i	i	i	i	i	.	.	.
CCc1cccc(CC)c1NC(=S)NCCc1c(C)[nH]c2ccccc12	i	i	i	6.2*	i	22%*	i	i
O=Nc1c(O)n(Cc2cccc(Cl)c2)c2ccccc12	i	i	i	6.4*	i	16%*	37%*	i
O=C(N/N=C/c1cc2cc3c(cc2nc1Cl)OCO3)c1ccncc1	i	i	i	7.8*	i	i	i	i
O=C1NC(c2ccccc2)=C(c2nc3ccccc3s2)C(c2ccc(F)cc2)N1 (configuration not stated)	i	i	i	i	i	.	i	i
CCCCCOC(=O)Cn1c(=O)oc2ccccc21	i	i	i	i	i	.	.	.
CCOc1ccccc1NS(=O)(=O)c1ccc(-c2cnc(C3CC3)o2)cc1	i	i	i	i	i	.	.	.
CCOC(=O)CNc1nnc(SCC(=O)OCC)[nH]c1=O	i	i	i	i	i	.	i	i
O=S(=O)(Nc1nccs1)c1ccc(NCc2cc(Br)cc(Br)c2O)cc1	i	i	i	7.8*	i	6.0%*	44%*	i
Cc1ccc(NCC(=O)N/N=C/c2cccc(Oc3ccccc3)c2)cc1	i	i	i	13*	i	20%*	i	i
CC[C@H](C)[C@@H](C(=O)NCCCCCCCCCCC(=O)N1CCN(C(=O)OC(C)(C)C)CC1)n1cc(CCCCN=C(NC(=O)OC(C)(C)C)NC(=O)OC(C)(C)C)nn1	i	i	.	.	i	.	.	.
COC(=O)C1=C(CS(=O)(=O)c2ccccc2)NC(=O)NC1c1ccc(OC)c(OC)c1 (configuration not stated)	i	i	i	i	i	i	i	i
CCN(C#N)c1nc(NC(C)C)nc(NC(C)(C)C)n1	i	i	i	5.1*	i	7.0%*	i	i
COc1ccc(C(=O)C2C(c3ccc(-c4ccccc4[N+](=O)[O-])o3)NC(=O)NC2(O)C(F)(F)F)cc1 (configuration not stated)	i	i	i	i	i	i	i	i
Nc1ccc(-c2nc3ccccc3[nH]2)cc1	i	i	i	i	i	.	.	.
O=C(N/N=C/c1ccc(-c2cccc([N+](=O)[O-])c2)o1)[C@H]1C[C@@H]1c1ccccc1	i	i	i	5.7*	i	i	i	i
Cc1nn(C)c(C(=O)NNC(=S)NC2CCCCC2)c1Br	i	i	i	8.5*	i	23%*	32%*	i
CC12COC3(C(N)=O)CC1CCC32C (configuration not stated)	i	i	i	i	i	.	.	.
Cc1cc2cc(C(c3nnnn3Cc3ccccc3)N3CCc4ccccc43)c(=O)[nH]c2cc1C (configuration not stated)	i	i	i	i	i	.	i	7.0%*
CN(Cc1ccc(F)cc1)C(=O)C(Cc1ccccc1)NC(=O)c1ccccc1 (configuration not stated)	i	i	i	i	i	.	.	.
Cc1nc(NC(=O)CSc2nc3cccnc3n2C2CCCCC2)sc1C	i	i	i	i	i	.	i	i
Cc1ccc(SC(CC(=O)c2ccc(F)cc2)C(=O)O)cc1 (configuration not stated)	i	i	i	i	i	.	i	i
CCOc1cc(/C=C\[N+](=O)[O-])ccc1OCC(=O)Nc1ccccc1C	i	i	i	43*	i	54%*	47%*	i
Cn1cc(Cl)c(C(=O)NC(=S)Nc2sc3c(c2C#N)CCCCC3)n1	i	i	i	i	i	.	.	.
SMILES	MrgX1 agonist	MrgX1 antagonist	RGS4 pot	RGS4 block	MrgX1 allo act	RGS4 inh valid	M3R Ca ctr	RGS4 inh ctr2
CC(C)c1ccccc1OCC(=O)Nc1cc(S(=O)(=O)N2CCOCC2)ccc1N1CCCC1	i	i	i	i	i	.	.	.
Cc1ccc(S(=O)(=O)N2CCCOC2CNC(=O)C(=O)NC2CCCCC2)cc1 (configuration not stated)	i	i	i	i	i	i	i	i
CC(=O)/C(=N/Nc1ccc([N+](=O)[O-])cc1)N1CCCc2ccccc21	i	i	i	i	i	.	.	.
COc1ccc(S(=O)(=O)N2CCN(c3ccc4nnc(-c5ccc(F)cc5)n4n3)CC2)cc1	i	i	i	i	i	.	32%*	i
Cc1cc(C=NCCCO)c(C)n1-c1cc(Cl)ccc1Cl	.	.	i	i	.	.	.	.
O=C1Nc2ccccc2/C1=C\c1cccn1-c1ccc(OC(F)(F)F)cc1	i	i	i	i	i	.	.	.
c1ccc(-c2nc3ccccn3c2NCc2ccc3c(c2)OCO3)cc1	i	i	i	i	i	.	.	.
CCOc1ccc(/C=N/NC(=O)C(O)c2ccccc2)c(O)c1 (configuration not stated)	i	i	i	i	i	.	.	.
CCOC(=O)Cc1cnc(NC(=O)CSc2nc(C(C)C)cc(=O)[nH]2)s1	i	i	i	i	i	.	.	.
